Results taken from ChEMBL document CHEMBL1154645, “Aza-peptidyl Michael acceptor and epoxide inhibitors--potent and selective inhibitors of Schistosoma mansoni and Ixodes ricinus legumains (asparaginyl endopeptidases)” (J Med Chem, 2009).

How the values were obtained:
[1] = Inhibition of Schistosoma mansoni asparaginyl endopeptidase
Method in brief: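 Recombinant S. mansoni legumain zymogen expressed in Pichia pastoris and activated before use. Assay buffer was 0.1 M citrate-phosphate with 4 mM DTT at pH 6.8, with under 1% DMSO. The substrate was Cbz-Ala-Ala-[…]-AMC at a final 10 μM, and activity was read as AMC release.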

Legumain-like protease = biological target: T1, Legumain-like protease (Ixodes ricinus, UniProt Q6PRC7); test: Inhibition of Ixodes ricinus asparaginyl endopeptidases
T1 sequence (Q6PRC7 whole entry): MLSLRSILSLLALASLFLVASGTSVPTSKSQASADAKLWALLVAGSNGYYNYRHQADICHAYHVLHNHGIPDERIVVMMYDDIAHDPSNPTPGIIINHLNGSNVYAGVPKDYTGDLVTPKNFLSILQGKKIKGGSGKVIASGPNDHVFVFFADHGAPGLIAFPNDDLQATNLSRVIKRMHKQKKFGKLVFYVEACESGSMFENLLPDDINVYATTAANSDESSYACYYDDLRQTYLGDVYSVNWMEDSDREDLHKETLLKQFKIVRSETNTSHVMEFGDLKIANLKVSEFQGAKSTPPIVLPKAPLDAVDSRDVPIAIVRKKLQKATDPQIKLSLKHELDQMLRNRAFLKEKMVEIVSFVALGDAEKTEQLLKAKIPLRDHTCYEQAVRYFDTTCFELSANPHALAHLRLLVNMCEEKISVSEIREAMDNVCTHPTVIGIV
Method in brief: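 Recombinant I. ricinus legumain zymogen expressed in Pichia pastoris, then activated. Substrate: Cbz-Ala-Ala-[…]-AMC at 10 μM final, with fluorogenic AMC release as the read-out.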

IC50 [1]	IC50 (Legumain-like protease)	Compound	IC50 ([1]; read-out: IC50) [nM]	IC50 (Legumain-like protease; read-out: IC50) [nM]
–	–	C[C@H](NC(=O)[C@@H](C)NC(=O)N1CCCCC1)C(=O)NN(CC(N)=O)C(=O)/C=C/C(=O)NCCc1ccccc1	750	400
–	–	C[C@H](NC(=O)[C@@H](C)NC(=O)N1CCNCC1)C(=O)NN(CC(N)=O)C(=O)/C=C/C(=O)OCc1ccccc1	250	13
Not Active	Not Active	C[C@H](NC(=O)[C@H](C)NC(=O)N1CCOCC1)C(=O)NN(CC(N)=O)C(=O)OCc1ccccc1	–	–
Not Active	Not Active	C[C@H](NC(=O)N1CCOCC1)C(=O)NN(CC(N)=O)C(=O)/C=C/C(=O)NCc1ccco1	–	–
Not Active	Not Active	C=C/C=C(\C)CNC(=O)N(CC(N)=O)NC(=O)[C@H](C)NC(=O)N1CCN(C(=O)OCc2ccccc2)CC1	–	–
–	–	C[C@H](NC(=O)[C@@H](C)NC(=O)N1CCNCC1)C(=O)NN(CC(N)=O)C(=O)/C=C/C(=O)N(C)Cc1cccc2ccccc12	40	3.8
–	–	C[C@H](NC(=O)[C@@H](C)NC(=O)N1CCNCC1)C(=O)NN(CC(N)=O)C(=O)/C=C/C(=O)N(Cc1ccccc1)Cc1ccccc1	90	31
–	–	C[C@H](NC(=O)[C@H](C)NC(=O)N1CCCCC1)C(=O)NN(CC(N)=O)C(=O)/C=C/C(=O)N(Cc1ccccc1)Cc1ccccc1	80	17
–	–	C[C@H](NC(=O)[C@@H](C)NC(=O)N1CCN(C(=O)OC(C)(C)C)CC1)C(=O)NN(CC(N)=O)C(=O)/C=C/C(=O)OCc1ccccc1	45	7.5
–	–	C[C@H](NC(=O)[C@@H](C)NC(=O)N1CCN(C(=O)OC(C)(C)C)CC1)C(=O)NN(CC(N)=O)C(=O)/C=C/C(=O)N(C)Cc1cccc2ccccc12	58	20
–	–	CCOC(=O)/C=C/C(=O)N(CC(N)=O)NC(=O)[C@H](C)NC(=O)[C@@H](C)NC(=O)N1CCN(C(=O)OCc2ccccc2)CC1	–	0.14
–	–	CC(C)[C@H](NC(=O)[C@@H](C)NC(=O)OCc1ccccc1)C(=O)NN(CC(N)=O)C(=O)/C=C/C(=O)NCc1cccc2ccccc12	1050	350
–	–	CCOC(=O)/C=C/C(=O)N(CC(N)=O)NC(=O)[C@@H](NC(=O)[C@@H](C)NC(=O)OCc1ccccc1)C(C)C	100	65
–	–	C[C@H](NC(=O)N1CCN(C(=O)OCc2ccccc2)CC1)C(=O)NN(CC(N)=O)C(=O)/C=C/C(=O)N1CCc2ccccc2C1	750	800
–	–	C[C@H](NC(=O)[C@@H](C)NC(=O)N1CCOCC1)C(=O)NN(CC(N)=O)C(=O)/C=C/C(=O)N(Cc1cccc2ccccc12)Cc1cccc2ccccc12	45	3.3
–	–	C[C@H](NC(=O)N1CCN(C(=O)OCc2ccccc2)CC1)C(=O)NN(CC(N)=O)C(=O)/C=C/C(=O)N1CCCc2ccccc21	750	850
Not Active	Not Active	C[C@H](NC(=O)N1CCOCC1)C(=O)NN(CC(N)=O)C(=O)/C=C/C(=O)NC1CC1	–	–
Not Active	Not Active	C[C@H](NC(=O)N1CCOCC1)C(=O)NN(CC(N)=O)C(=O)Nc1cccc2ccccc12	–	–
–	–	C[C@H](NC(=O)N1CCOCC1)C(=O)NN(CC(N)=O)C(=O)/C=C/C(=O)N1CCc2ccccc2C1	750	600
–	–	CCOC(=O)/C=C/C(=O)N(CC(N)=O)NC(=O)[C@H](C)NC(=O)[C@@H](C)NC(=O)N1CCCCC1	80	15
Not Active	Not Active	C[C@H](NC(=O)N1CCOCC1)C(=O)NN(CC(N)=O)C(=O)CCc1ccccc1	–	–
–	–	C[C@H](NC(=O)[C@@H](C)NC(=O)N1CCN(C(=O)OC(C)(C)C)CC1)C(=O)NN(CC(N)=O)C(=O)/C=C/C(=O)N(Cc1ccccc1)Cc1ccccc1	45	30
–	–	CCOC(=O)/C=C/C(=O)N(CC(N)=O)NC(=O)OC(C)(C)C	> 2000	750
–	–	CCOC(=O)/C=C/C(=O)N(CC(N)=O)NC(=O)[C@H](C)NC(=O)[C@@H](C)NC(=O)N1CCN(C(=O)OC(C)(C)C)CC1	80	8.5

IC50 [1]	IC50 (Legumain-like protease)	Compound	IC50 ([1]; read-out: IC50) [nM]	IC50 (Legumain-like protease; read-out: IC50) [nM]
Not Active	Not Active	CC(C)(C)OC(=O)NN(CC(N)=O)C(=O)/C=C/C(=O)NCC1CCCCC1	–	–
–	Not Active	C[C@H](NC(=O)N1CCOCC1)C(=O)NN(CC(N)=O)C(=O)/C=C/C(=O)NCCCc1ccccc1	> 2000	–
Not Active	Not Active	CC(C)(C)OC(=O)NN(CC(N)=O)C(=O)/C=C/C(=O)NCCCc1ccccc1	–	–
–	–	CCOC(=O)/C=C/C(=O)N(CC(N)=O)NC(=O)[C@@H](NC(=O)[C@@H](C)NC(=O)OCc1ccccc1)[C@@H](C)CC	280	0.52
Not Active	Not Active	C[C@H](NC(=O)N1CCCCC1)C(=O)NN(CC(N)=O)C(=O)Nc1ccccc1Oc1ccccc1	–	–
–	–	C[C@H](NC(=O)[C@@H](C)NC(=O)N1CCOCC1)C(=O)NN(CC(N)=O)C(=O)/C=C/C(=O)N1CCc2ccccc2C1	103	65
–	–	C[C@H](NC(=O)N1CCCCC1)C(=O)NN(CC(N)=O)C(=O)/C=C/C(=O)N1CCc2ccccc2C1	600	150
–	–	CCOC(=O)/C=C/C(=O)N(CC(N)=O)NC(=O)[C@H](C)NC(=O)[C@@H](C)NC(=O)N1CCNCC1	300	8.5
–	–	CCOC(=O)/C=C/C(=O)N(CC(N)=O)NC(=O)[C@H](C)NC(=O)[C@@H](C)NC(=O)N1CCOCC1	101	0.23
–	–	C[C@H](NC(=O)[C@@H](C)NC(=O)N1CCN(C(=O)OCc2ccccc2)CC1)C(=O)NN(CC(N)=O)C(=O)/C=C/C(=O)N(C)Cc1cccc2ccccc12	70	0.35
–	–	C[C@H](NC(=O)[C@@H](C)NC(=O)N1CCN(C(=O)OCc2ccccc2)CC1)C(=O)NN(CC(N)=O)C(=O)/C=C/C(=O)N(Cc1cccc2ccccc12)Cc1cccc2ccccc12	50	0.37
–	–	CC(C)[C@H](NC(=O)[C@@H](C)NC(=O)OCc1ccccc1)C(=O)NN(CC(N)=O)C(=O)/C=C/C(=O)N1CCCc2ccccc21	138	13
–	–	COc1ccc(CNC(=O)/C=C/C(=O)N(CC(N)=O)NC(=O)[C@H](C)NC(=O)N2CCOCC2)cc1OC	> 2000	> 2000
–	–	C[C@H](NC(=O)[C@@H](C)NC(=O)N1CCN(C(=O)OC(C)(C)C)CC1)C(=O)NN(CC(N)=O)C(=O)/C=C/C(=O)N(Cc1cccc2ccccc12)Cc1cccc2ccccc12	68	5
Not Active	Not Active	CC(C)(C)OC(=O)NN(CC(N)=O)C(=O)/C=C/C(=O)NCc1ccccc1	–	–
–	–	C[C@H](NC(=O)[C@H](C)NC(=O)N1CCCCC1)C(=O)NN(CC(N)=O)C(=O)/C=C/C(=O)N(Cc1cccc2ccccc12)Cc1cccc2ccccc12 (relative stereo)	57	8
–	–	C[C@H](NC(=O)[C@@H](C)NC(=O)N1CCNCC1)C(=O)NN(CC(N)=O)C(=O)/C=C/C(=O)N(Cc1cccc2ccccc12)Cc1cccc2ccccc12 (relative stereo)	70	2.6
–	–	CC(NC(=O)N1CCCCC1)C(=O)N[C@@H](C)C(=O)NN(CC(N)=O)C(=O)[C@H]1O[C@@H]1C(=O)N(Cc1ccccc1)Cc1ccccc1 (single isomer, unassigned)	72	12
–	–	CC(NC(=O)N1CCCCC1)C(=O)N[C@@H](C)C(=O)NN(CC(N)=O)C(=O)[C@H]1O[C@@H]1C(=O)NCc1cccc2ccccc12 (single isomer, unassigned)	160	8.5
–	–	CC(NC(=O)N1CCN(C(=O)OC(C)(C)C)CC1)C(=O)N[C@@H](C)C(=O)NN(CC(N)=O)C(=O)[C@H]1O[C@@H]1C(=O)N(Cc1ccccc1)Cc1ccccc1 (single isomer, unassigned)	80	270
–	–	CCOC(=O)[C@H]1O[C@@H]1C(=O)N(CC(N)=O)NC(=O)[C@H](C)NC(=O)C(C)NC(=O)N1CCCCC1 (single isomer, unassigned)	220	30
–	–	CC(NC(=O)N1CCOCC1)C(=O)N[C@@H](C)C(=O)NN(CC(N)=O)C(=O)[C@H]1O[C@@H]1C(=O)NCc1cccc2ccccc12 (single isomer, unassigned)	60	6
–	–	CC(NC(=O)N1CCOCC1)C(=O)N[C@@H](C)C(=O)NN(CC(N)=O)C(=O)[C@H]1O[C@@H]1C(=O)N(Cc1ccccc1)Cc1ccccc1 (single isomer, unassigned)	90	1.7
–	–	CC(NC(=O)N1CCNCC1)C(=O)N[C@@H](C)C(=O)NN(CC(N)=O)C(=O)[C@H]1O[C@@H]1C(=O)N(Cc1ccccc1)Cc1ccccc1 (single isomer, unassigned)	150	11

Compound	IC50 [1]	IC50 (Legumain-like protease)	IC50 ([1]; read-out: IC50) [nM]	IC50 (Legumain-like protease; read-out: IC50) [nM]
C[C@H](NC(=O)[C@@H](C)NC(=O)N1CCOCC1)C(=O)NN(CC(N)=O)C(=O)[C@H]1O[C@H]1C(=O)N(Cc1ccccc1)Cc1ccccc1	Not Active	Not Active	–	–
